Assay results collected from several papers.
Protocols differ between the studies behind these lines.

N#CC1CCCN(c2nc(-c3ccccn3)nc3ccccc23)C1 (stereo not drawn)  Papp (PAMPA; 10 µM, 3 h, pH 7.4): 22.4 ×10⁻⁶ cm/s
CC[C@H](C)Nc1ccnc(Nc2cccc(-c3cccnc3)c2)n1  Papp (PAMPA; 50 nM, 30 min): 2000 ×10⁻⁶ cm/s
Cc1cn2nc(-c3cc(=O)n4cc(N5CCNC6(CC6)C5)ccc4n3)cc(C)c2n1  fraction unbound (cynomolgus monkey, plasma): 0.15
CCc1cc(C(=O)NC)c2nccc(N3CCc4c(cc(Cn5ccnc5)cc4-c4cn(C)nc4C(F)(F)F)C3=O)c2c1  AUC(0-inf) (male Sprague-Dawley rat, plasma; oral, 100 mg/kg, single dose): 37300 ng·h/mL
c1ccc(C2CCN(c3nc(-c4ccn[nH]4)nc4ccccc34)C2)nc1 (stereo not drawn)  Papp (PAMPA; 10 µM, 3 h, pH 7.4): 41.5 ×10⁻⁶ cm/s
C=CC(=O)N1CC2CC(n3nc(-c4ccc(C(=O)Nc5ccccn5)cc4)c4c(N)ncnc43)CC2C1 (stereo not drawn)  AUC(0-t) (male Wistar rat, plasma; oral, 10 mg/kg): 2730 ng·h/mL
CCOC(=O)[C@@]12C[C@@H]1[C@@H](n1ccc3c(NC)nc(C#Cc4ccc(Cl)s4)nc31)[C@H](O)[C@@H]2O  AUC(0-t) (male Sprague-Dawley rat, plasma; intravenous, 0.5 mg/kg): 27.6 ng·h/mL
CCn1ncc2c(N3CCC(c4ccccn4)C3)nc(-c3ccccn3)nc21 (stereo not drawn)  Papp (PAMPA; 10 µM, 3 h, pH 7.4): 30.2 ×10⁻⁶ cm/s
CCNc1ccnc(Nc2cccc(-c3cccnc3)c2)n1  Papp (PAMPA; 50 nM, 30 min): 2200 ×10⁻⁶ cm/s
